As a reminder, the MIC is the lowest concentration that inhibits growth of the organism. In general, EC50 refers to the concentration at which the effect is half-maximal. By CC50 is commonly meant the concentration that lowers cell viability or growth by half. What is called IC50 is the concentration that gives 50% inhibition.

Converted amounts (≈) assume the structure as drawn.

For data set [1], the system named is Streptococcus viridans. Put plainly: Antibacterial activity against Streptococcus viridans after 24 hrs by broth microdilution method. The format is functional. The method, boiled down:
(§1)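 Clinical isolates. Each dilution received 100 μl of 0.5 McFarland fresh culture. Solvent (DMSO), growth and standard controls were included. Tubes were incubated at 37 °C for 24 h. MIC is the highest dilution showing no turbidity. Tests were run in triplicate, with at least two repetitions.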
(In general: Broth dilution looks for growth in wells or tubes with falling amounts of substance.)

Data set [2] has as its system Proteus mirabilis. Briefly: Antibacterial activity against Proteus mirabilis after 24 hrs by broth microdilution method. The format is functional. The method, boiled down: as §1
For data set [3], the system named is Escherichia coli. Briefly: Antibacterial activity against Escherichia coli after 24 hrs by broth microdilution method. The format is functional. An outline of the steps: as §1
Data set [4] relates to Klebsiella pneumoniae. Put plainly: Antibacterial activity against Klebsiella pneumoniae after 24 hrs by broth microdilution method. The format is functional. The method, boiled down:
as §1

Data set [5] relates to Coxsackievirus B4. Briefly: Antiviral activity against Human coxsackievirus B4 infected in human HeLa cells assessed as protection from virus-induced cytopathogenicity after 2 days by MTT assay. The format is functional, organism-based. Particulars: Enterovirus B, 48 h. In general terms: Damage to the host cells serves as the signal in cytopathic effect assays.
The test system of data set [6] is Vero. Briefly: Cytotoxicity against PIV 3 infected african green monkey Vero cells by trypan blue exclusion method. The format is cell-based. Particulars: chlorocebus sabaeus, vero. An outline of the steps:
(§2)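 Uninfected confluent cultures were run in parallel with the infected cultures. Medium was replaced by 1 ml maintenance medium with serial compound concentrations; cell controls received no compound. Cultures were incubated at 37 °C. After 2 and 7 days, compound was withdrawn and viability was determined by trypan blue exclusion.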

Data set [7] concerns Respiratory syncytial virus. Put plainly: Antiviral activity against Respiratory syncytial virus infected in human HeLa cells assessed as protection from virus-induced cytopathogenicity after 4 days by MTT assay. The format is functional, organism-based. The settings on record: 96 h.
The subject of data set [8] is HEL. Put plainly: Cytotoxicity against VSV infected HEL cells by trypan blue exclusion method. The format is cell-based. Particulars: human, hel. The method, boiled down:
as §2

Data set [9] relates to HeLa. Briefly: Cytotoxicity against Human coxsackievirus B4 infected human HeLa cells by trypan blue exclusion method. The format is cell-based. Particulars: hela. An outline of the steps:
as §2

The test system of data set [10] is Felid alphaherpesvirus 1. Briefly: Antiviral activity against Feline herpesvirus infected in cat CRFK cells assessed as protection from virus-induced cytopathogenicity by MTT assay. The format is functional, organism-based. Particulars: Felid alphaherpesvirus 1, CRFK.
For data set [11], the system named is HeLa. Briefly: Cytotoxicity against Respiratory syncytial virus infected human HeLa cells by trypan blue exclusion method. Particulars: hela. The format is cell-based. The method, boiled down:
as §2

Data set [12] deals with Sindbis virus. Briefly: Antiviral activity against Sindbis virus infected in african green monkey Vero cells assessed as protection from virus-induced cytopathogenicity after 2 to 3 days by MTT assay. The format is functional, organism-based.
The subject of data set [13] is Vesicular stomatitis virus. Briefly: Antiviral activity against VSV infected in HEL cells assessed as protection from virus-induced cytopathogenicity after 1 to 2 days by MTT assay. The format is functional, organism-based.
For data set [14], the system named is Human alphaherpesvirus 2. Put plainly: Antiviral activity against Herpes simplex virus 2 G infected in HEL cells assessed as protection from virus-induced cytopathogenicity after 2 to 3 days by MTT assay. The format is functional, organism-based. The settings on record: Human alphaherpesvirus 2, strain G.
Data set [15] has as its system MDCK. Briefly: Cytotoxicity against Influenza A virus subtype H3N2 infected MDCK cells by trypan blue exclusion method. The format is cell-based, Canis lupus familiaris. The settings on record: dog.
Data set [16] is described as follows: Cytotoxicity against HIV2 ROD infected human MT4 cells by MTT assay. The settings on record: MT4 cells infected with HIV-2 ROD. The format is cell-based. An outline of the steps:
(§3)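 MT-4 cells (3 × 10^4 per well) were cultured in microdilution trays with various concentrations of compound, then incubated 5 days at 37 °C, and viable cell number was read by MTT.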
Background: Tetrazolium assays rely on reduction of a dye to a coloured formazan, in cell work by metabolically active cells.

Data set [17] relates to MDCK. Briefly: Cytotoxicity against Influenza B virus infected MDCK cells by trypan blue exclusion method. The settings on record: dog. The format is cell-based, Canis lupus familiaris.
For data set [18], the system named is HeLa. Put plainly: Cytotoxicity against VSV infected human HeLa cells by trypan blue exclusion method. The format is cell-based. The settings on record: hela. An outline of the steps: as §2
The test system of data set [19] is HEL. Briefly: Cytotoxicity against acyclovir-sensitive Herpes simplex virus 1 KOS infected HEL cells by trypan blue exclusion method. The format is cell-based. The settings on record: human. An outline of the steps:
as §2

In data set [20] the test system is Influenza A virus. Briefly: Antiviral activity against Influenza A virus H1N1 infected in MDCK cells assessed as protection from virus-induced cytopathogenicity after 6 to 7 days by MTT assay. The format is functional, organism-based.
Data set [21] has as its system Human alphaherpesvirus 1. Put plainly: Antiviral activity against Herpes simplex virus 1 KOS infected in HEL cells assessed as protection from virus-induced cytopathogenicity after 2 to 3 days by MTT assay. The format is functional, organism-based. Particulars: Human alphaherpesvirus 1, KOS.
The subject of data set [22] is HEL. Briefly: Cytotoxicity against Herpes simplex virus 2 G infected HEL cells by trypan blue exclusion method. The format is cell-based. The settings on record: human, hel. An outline of the steps:
as §2

Data set [23] is described as follows: Cytotoxicity against HIV1 3B-infected human MT4 cells by MTT assay. The format is cell-based. Particulars: MT4 cells infected with HIV-1 3B. An outline of the steps:
as §3

Data set [24] can be described thus: Cytotoxicity against Feline coronavirus infected cat CRFK cells by trypan blue exclusion method. The format is cell-based, Felis catus. Particulars: crfk. An outline of the steps: as §2
The subject of data set [25] is Influenza B virus. Briefly: Antiviral activity against Influenza B virus infected in MDCK cells assessed as protection from virus-induced cytopathogenicity after 6 to 7 days by MTT assay. The format is functional, organism-based.
Data set [26] can be described thus: Cytotoxicity against Feline herpesvirus infected cat CRFK cells by trypan blue exclusion method. The format is cell-based, Felis catus. The settings on record: crfk. The method, boiled down: as §2
Data set [27] concerns Human alphaherpesvirus 1. Briefly: Antiviral activity against acyclovir-sensitive Herpes simplex virus 1 KOS infected in HEL cells assessed as protection from virus-induced cytopathogenicity after 2 to 3 days by MTT assay. The format is functional, organism-based. Particulars: Human alphaherpesvirus 1, KOS.
The subject of data set [28] is Vero. Briefly: Cytotoxicity against Sindbis virus infected african green monkey Vero cells by trypan blue exclusion method. The format is cell-based. The settings on record: chlorocebus sabaeus, vero. An outline of the steps: as §2
Data set [29] has as its system HEL. Briefly: Cytotoxicity against Vaccinia virus infected HEL cells by trypan blue exclusion method. Particulars: human, hel. The format is cell-based. An outline of the steps:
as §2

Data set [30] has as its system Human immunodeficiency virus 1. Put plainly: Antiviral activity against HIV1 3B-infected in human MT4 cells assessed as protection from virus-induced cytopathogenicity after 5 days by MTT assay. Particulars: Human immunodeficiency virus 1, 3B, MT4, 120 h. The format is functional, organism-based. An outline of the steps:
(§4)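 MT-4 cells at 3 × 10^4 per well were infected with HIV (IIIB or ROD) at 50% cell culture infective doses. Graded compound concentrations were added immediately after infection. Plates were incubated for 5 days at 37 °C and viable cells were counted by MTT.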

For data set [31], the system named is Mammalian orthoreovirus 1. Put plainly: Antiviral activity against Reovirus 1 infected in african green monkey Vero cells assessed as protection from virus-induced cytopathogenicity after 6 to 7 days by MTT assay. The format is functional, organism-based. Particulars: Mammalian orthoreovirus 1, Vero.
In data set [32] the test system is HEL. Briefly: Cytotoxicity against Herpes simplex virus 1 KOS infected HEL cells by trypan blue exclusion method. The format is cell-based. Particulars: human, hel. An outline of the steps: as §2
Data set [33] has as its system MDCK. Put plainly: Cytotoxicity against Influenza A virus subtype H1N1 infected MDCK cells by trypan blue exclusion method. Particulars: dog. The format is cell-based, Canis lupus familiaris.
Data set [34] concerns Influenza A virus. Briefly: Antiviral activity against Influenza A virus H3N2 infected in MDCK cells assessed as protection from virus-induced cytopathogenicity after 6 to 7 days by MTT assay. The format is functional, organism-based.
Data set [35] deals with Coxsackievirus B4. Briefly: Antiviral activity against Human coxsackievirus B4 infected in african green monkey Vero cells assessed as protection from virus-induced cytopathogenicity after 2 days by MTT assay. The format is functional, organism-based. The settings on record: Enterovirus B, 48 h.
Data set [36] relates to Human respirovirus 3. Put plainly: Antiviral activity against PIV 3 infected in african green monkey Vero cells assessed as protection from virus-induced cytopathogenicity after 6 to 7 days by MTT assay. The format is functional, organism-based. Particulars: Human respirovirus 3, Vero.
In data set [37] the test system is Vesicular stomatitis virus. Briefly: Antiviral activity against VSV infected in human HeLa cells assessed as protection from virus-induced cytopathogenicity after 1 to 2 days by MTT assay. The format is functional, organism-based.
Data set [38] relates to Vero. Briefly: Cytotoxicity against Human coxsackievirus B4 infected african green monkey Vero cells by trypan blue exclusion method. The format is cell-based. The settings on record: chlorocebus sabaeus, vero. The method, boiled down: as §2
Data set [39] relates to Vero. Briefly: Cytotoxicity against Reovirus 1 infected african green monkey Vero cells by trypan blue exclusion method. Particulars: chlorocebus sabaeus, vero. The format is cell-based. An outline of the steps: as §2
Data set [40] deals with Feline coronavirus. Briefly: Antiviral activity against Feline coronavirus infected in cat CRFK cells assessed as protection from virus-induced cytopathogenicity by MTT assay. The format is functional, organism-based. The settings on record: Alphacoronavirus 1, CRFK.
Data set [41] deals with Punta Toro virus. Put plainly: Antiviral activity against Punta Toro virus infected in african green monkey Vero cells assessed as protection from virus-induced cytopathogenicity by MTT assay. The format is functional, organism-based.
Data set [42] concerns Human immunodeficiency virus 2. Put plainly: Antiviral activity against HIV2 ROD infected in human MT4 cells assessed as protection from virus-induced cytopathogenicity after 5 days by MTT assay. The settings on record: Human immunodeficiency virus 2, ISOLATE ROD, MT4, 120 h. The format is functional, organism-based. An outline of the steps: as §4
Data set [43] relates to Vero. Put plainly: Cytotoxicity against Punta Toro virus infected african green monkey Vero cells by trypan blue exclusion method. The format is cell-based. The settings on record: chlorocebus sabaeus, vero. An outline of the steps: as §2

Turning to GENTAMICIN SULFATE, the MIC in data set [1], in data set [2], in data set [3] and in data set [4] was over 1.73 µM in each case.
As to `COc1cc(/C=C/C(=O)C(CCOC(=O)CCC(NC(=O)c2ccc(NCc3cnc4nc(N)[nH]c(=O)c4n3)cc2)C(=O)O)C(=O)/C=C/c2ccc(O)c(OC)c2)ccc1O` (centres undefined), the concentration for a half-maximal effect (EC50) in data set [5], in data set [7], in [10], in data set [12], in [13] and in [14] was over 11 nM throughout. Moreover, the EC50 in [20], in [21], in data set [25], in data set [27], in data set [31] and in data set [34] was over 11 nM each time. Further, the 50% effective concentration (EC50) in data set [35], in data set [36], in data set [37], in data set [40] and in data set [41] was over 11 nM in each case. In addition, the CC50 is over 11 nM in data set [6]; over 11 nM in data set [8]; over 11 nM in [9]; over 11 nM in data set [11]; over 11 nM in data set [15]; over 65 nM in data set [16]. Further, the cytotoxic concentration (CC50) in data set [17] is over 11 nM; in data set [18], over 11 nM; in [19], over 11 nM; in data set [22], over 11 nM; in data set [23], over 63 nM; in [24] it was over 11 nM. The 50% cytotoxic concentration (CC50) in data set [26], in data set [28], in [29], in data set [32], in data set [33] and in data set [38] was over 11 nM in each case. This compound gave a half-maximal cytotoxic concentration (CC50) in data set [39] of over 11 nM. Besides, in [2] (Proteus mirabilis, 24 h, read-out: MIC), the MIC turned out to be 0.09 µM (≈ 0.0752 µg/mL). The figures for the IC50 in [30] and in data set [42] were 63 nM and 65 nM, respectively.
With `O=c1[nH]c(=O)n([C@H]2C[C@H](O)[C@@H](CO)O2)cc1/C=C/Br` [BRIVUDINE], the CC50 in data set [8], in data set [19], in [22], in data set [29] and in data set [32] was over 250000 nM in each case. The EC50 in data set [13] was over 250000 nM.
On to `Nc1ncnc2c1ncn2C[C@H](O)CO` [(S)-DHPA], for which the CC50 in data set [6], in [9], in data set [11], in data set [18], in data set [28] and in data set [38] was over 250000 nM in each case. The CC50 in data set [43] and in data set [39] was over 250000 nM each time. For the same compound, the EC50 in data set [7] was 146000 nM; in data set [12] it was over 250000 nM; in data set [31], over 250000 nM; in [35] it was over 250000 nM; in [36], over 250000 nM; in [37] it was 146000 nM. In addition, the EC50 in [41] is over 250000 nM.

(Values after ChEMBL document CHEMBL1154855 (Eur J Med Chem, 2010).)
